Assay results as given in publication PMC6393846 (Future Microbiology, 2019).
Values after ≈ are worked out from the molar mass of the structure shown.

Assays:
[1] = system: Staphylococcus epidermidis ATCC 12228; conditions: for reduction of the MIC of the antibiotic in the presence of PlnJK: 12.5 μM PlnJK with antibiotic versus antibiotic alone
[2] = system: Staphylococcus epidermidis ATCC 12228; assay: microbe, parasite or virus in culture; conditions: ATCC12228
[3] = system: S. epidermidis; assay: Antibiotics combined with plantaricins, summary statements; assay type: cell-based, Staphylococcus epidermidis; conditions: summary in abstract/discussion; PlnEF with antibiotic; strain not specified
How it was run: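 Broth microdilution with S. epidermidis grown overnight in LB at 37 °C with shaking and adjusted by viable count. Twofold antibiotic series: vancomycin and teicoplanin 0.097–50 μg/ml, gentamicin 0.0097–5 μg/ml, tetracycline 0.016–8 μg/ml. Each well also held a fixed paired plantaricin at 12.5 or 6.25 μM, each partner peptide equimolar. MIC/MBC read after 20 h.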

[4] = system: S. epidermidis 126 (hGISE clinical isolate); assay: Broth microdilution MIC/MBC, clinical isolate; assay type: cell-based, Staphylococcus epidermidis; conditions: for MIC: Staphylococcus epidermidis
[5] = 12.5 μM PlnEF with antibiotic versus antibiotic alone

Row | Molecule | reduction of the MIC of the antibiotic in the presence of PlnJK [1] | MIC [2] | enhancement of the effects of the antibiotic by plantaricin [3] | reduction of the MBC of the antibiotic in the presence of PlnEF [4, 5] | reduction of the MIC of the antibiotic in the presence of PlnEF [4, 5] | MIC [4] | reduction of the MIC of the antibiotic in the presence of PlnEF [1, 5] | MBC [2]
1 | CNC(C)C1CCC(N)C(OC2C(N)CC(N)C(OC3OCC(C)(O)C(NC)C3O)C2O)O1 (stereo not drawn) [Gentamicin] | approximately sevenfold | 0.31 µg/mL (≈ 0.649 µM) | > 500 fold | 260 fold | 500 fold | > 5 µg/mL | – | –
2 | CN(C)[C@@H]1C(O)=C(C(N)=O)C(=O)[C@@]2(O)C(O)=C3C(=O)c4c(O)cccc4[C@@](C)(O)[C@H]3C[C@@H]12 [Tetracycline] | – | – | > 500 fold | – | 125 fold | ≥ 2 µg/mL | 500 fold | –
3 | CN[C@H](CC(C)C)C(=O)N[C@H]1C(=O)N[C@@H](CC(N)=O)C(=O)N[C@H]2C(=O)N[C@H]3C(=O)N[C@H](C(=O)N[C@H](C(=O)O)c4cc(O)cc(O)c4-c4cc3ccc4O)[C@H](O)c3ccc(c(Cl)c3)Oc3cc2cc(c3O[C@@H]2O[C@H](CO)[C@@H](O)[C@H](O)[C@H]2O[C@H]2C[C@](C)(N)[C@H](O)[C@H](C)O2)Oc2ccc(cc2Cl)[C@H]1O [Vancomycin] | – | 3.1 µg/mL (≈ 2.14 µM) | > 30 fold | – | – | – | – | 6.25 µg/mL (≈ 4.31 µM)
4 | Teicoplanin | twofold | – | > 30 fold | – | – | – | – | –
